Reference: ChEMBL document CHEMBL1139743, “Synthesis and antihyperlipidemic activity of novel glycosyl fructose derivatives” (2006)

What was measured:
Assay type in all cases: functional, Mesocricetus auratus
Syrian golden hamster [1] = assay: Antihyperlipidemic activity measured by HDL level in golden syrian hamster at 100 mg/kg, po
Method in brief: (§1)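 Male golden Syrian hamsters (120–130 g), 8 per group, made hyperlipidemic on high fat diet with free access to diet and water throughout. Compound given orally in water from day 4 to day 10 (7 days); HFD hamsters given water only served as controls. On day 10, blood from nonfasted animals was drawn and cooled to 0 C for 15 min. Triglycerides, total cholesterol and HDL cholesterol were measured the same day in plasma without NaF using enzymatic kits.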

Syrian golden hamster [2] = assay: Antihyperlipidemic activity measured by HDL/total cholesterol ratio in golden syrian hamster at 100 mg/kg, po; method in brief: as §1
Syrian golden hamster [3] = assay: Antihyperlipidemic activity measured by glycerol level in golden syrian hamster at 100 mg/kg, po
Method in brief: (§2)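 High-fat-diet hyperlipidemic male golden Syrian hamsters (120–130 g, n=8 per group) were dosed orally in water vehicle on days 4–10; water-only HFD hamsters served as controls. On day 10, nonfasted blood was drawn into tubes containing 120 µL NaF (4.5 mg/mL) and chilled to 0 C for 15 min. Glycerol and free fatty acids were assayed in this NaF plasma on a clinical chemistry analyser.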

Syrian golden hamster [4] = assay: Antihyperlipidemic activity measured by increase in free fatty acid level in golden syrian hamster at 100 mg/kg, po relative to control; method in brief: as §2
Syrian golden hamster [5] = assay: Antihyperlipidemic activity measured by free fatty acid level in golden syrian hamster at 100 mg/kg, po; method in brief: as §2
Syrian golden hamster [6] = assay: Antihyperlipidemic activity measured by decrease in triglyceride level in golden syrian hamster at 100 mg/kg, po relative to control; parameters: scale not given: the % may be the effect or the level left; method in brief: as §1
Syrian golden hamster [7] = assay: Antihyperlipidemic activity measured by decrease in cholesterol level in golden syrian hamster at 100 mg/kg, po relative to control; parameters: scale not given: the % may be the effect or the level left; method in brief: as §1
Syrian golden hamster [8] = assay: Antihyperlipidemic activity measured by cholesterol level in golden syrian hamster at 100 mg/kg, po; method in brief: as §1
Syrian golden hamster [9] = assay: Antihyperlipidemic activity measured by increase in glycerol level in golden syrian hamster at 100 mg/kg, po relative to control; method in brief: as §2
Syrian golden hamster [10] = assay: Antihyperlipidemic activity measured by increase in HDL/total cholesterol ratio in golden syrian hamster at 100 mg/kg, po relative to control; method in brief: as §1
Syrian golden hamster [11] = assay: Antihyperlipidemic activity measured by triglyceride level in golden syrian hamster at 100 mg/kg, po; method in brief: as §1
Syrian golden hamster [12] = assay: Antihyperlipidemic activity measured by decrease in glycerol level in golden syrian hamster at 25 mg/kg relative to control; parameters: scale not given: the % may be the effect or the level left; method in brief: as §2
Syrian golden hamster [13] = assay: Antihyperlipidemic activity measured by glycerol level in golden syrian hamster at 25 mg/kg; method in brief: as §2
Syrian golden hamster [14] = assay: Antihyperlipidemic activity measured by decrease in free fatty acid level in golden syrian hamster at 25 mg/kg relative to control; parameters: scale not given: the % may be the effect or the level left; method in brief: as §2
Syrian golden hamster [15] = assay: Antihyperlipidemic activity measured by HDL/total cholesterol ratio in golden syrian hamster at 25 mg/kg; method in brief: as §1
Syrian golden hamster [16] = assay: Antihyperlipidemic activity measured by decrease in triglyceride level in golden syrian hamster at 25 mg/kg relative to control; parameters: scale not given: the % may be the effect or the level left; method in brief: as §1
Syrian golden hamster [17] = assay: Antihyperlipidemic activity measured by cholesterol level in golden syrian hamster at 25 mg/kg; method in brief: as §1
Syrian golden hamster [18] = assay: Antihyperlipidemic activity measured by increase in HDL level in golden syrian hamster at 100 mg/kg, po relative to control; method in brief: as §1
Syrian golden hamster [19] = assay: Antihyperlipidemic activity measured by decrease in cholesterol level in golden syrian hamster at 25 mg/kg relative to control; parameters: scale not given: the % may be the effect or the level left; method in brief: as §1
Syrian golden hamster [20] = assay: Antihyperlipidemic activity measured by HDL level in golden syrian hamster at 25 mg/kg; method in brief: as §1
Syrian golden hamster [21] = assay: Antihyperlipidemic activity measured by decrease in HDL level in golden syrian hamster at 25 mg/kg relative to control; parameters: scale not given: the % may be the effect or the level left; method in brief: as §1
Syrian golden hamster [22] = assay: Antihyperlipidemic activity measured by decrease in glycerol level in golden syrian hamster at 100 mg/kg, po relative to control; parameters: scale not given: the % may be the effect or the level left; method in brief: as §2
Syrian golden hamster [23] = assay: Antihyperlipidemic activity measured by decrease in HDL/total cholesterol ratio in golden syrian hamster at 25 mg/kg relative to control; parameters: scale not given: the % may be the effect or the level left; method in brief: as §1
Syrian golden hamster [24] = assay: Antihyperlipidemic activity measured by free fatty acid level in golden syrian hamster at 25 mg/kg; method in brief: as §2
Syrian golden hamster [25] = assay: Antihyperlipidemic activity measured by triglyceride level in golden syrian hamster at 25 mg/kg; method in brief: as §1
Syrian golden hamster [26] = assay: Antihyperlipidemic activity measured by decrease in free fatty acid level in golden syrian hamster at 100 mg/kg, po relative to control; parameters: scale not given: the % may be the effect or the level left; method in brief: as §2
Syrian golden hamster [27] = assay: Antihyperlipidemic activity measured by increase in cholesterol level in golden syrian hamster at 100 mg/kg, po relative to control; method in brief: as §1
Syrian golden hamster [28] = assay: Antihyperlipidemic activity measured by increase in triglyceride level in golden syrian hamster at 100 mg/kg, po relative to control; method in brief: as §1
Syrian golden hamster [29] = assay: Antihyperlipidemic activity measured by decrease in HDL/total cholesterol ratio in golden syrian hamster at 100 mg/kg, po relative to control; parameters: scale not given: the % may be the effect or the level left; method in brief: as §1
Syrian golden hamster [30] = assay: Antihyperlipidemic activity measured by increase in HDL/total cholesterol ratio in golden syrian hamster at 25 mg/kg relative to control; method in brief: as §1
Syrian golden hamster [31] = assay: Antihyperlipidemic activity measured by increase in HDL level in golden syrian hamster at 25 mg/kg relative to control; method in brief: as §1

SMILES	Activity (Syrian golden hamster [1])	Ratio (Syrian golden hamster [2])	Activity (Syrian golden hamster [3])	Activity (Syrian golden hamster [5])	Activity (Syrian golden hamster [6])	Activity (Syrian golden hamster [7])	Activity (Syrian golden hamster [8])	Activity (Syrian golden hamster [10])	Activity (Syrian golden hamster [11])	Activity (Syrian golden hamster [18])	Activity (Syrian golden hamster [22])	Activity (Syrian golden hamster [26])	Activity (Syrian golden hamster [27])	other results
OC[C@H]1O[C@](O)(CO)[C@@H](O[C@@H]2OC[C@@H](O)[C@@H](O)[C@H]2O)[C@@H]1O	3.14 mM	0.35	0.99 mM	924.84 µM	9%	23%	8.9 mM	31%	13.09 mM	–	–	–	–	Activity (Syrian golden hamster [4]): 28%; Activity (Syrian golden hamster [9]): 18%
OC[C@H]1O[C@](O)(CO)[C@@H](O[C@@H]2O[C@H](CO)[C@@H](O[C@@H]3O[C@H](CO)[C@@H](O)[C@H](O)[C@H]3O)[C@H](O)[C@H]2O)[C@@H]1O	3.4 mM	0.34	0.81 mM	726.03 µM	58%	15%	9.79 mM	29%	6.09 mM	10%	4%	–	–	Activity (Syrian golden hamster [12]): 8%; Activity (Syrian golden hamster [13]): 0.77 mM; Activity (Syrian golden hamster [14]): 10%; Ratio (Syrian golden hamster [15]): 0.24; Activity (Syrian golden hamster [16]): 29%; Activity (Syrian golden hamster [17]): 10.97 mM; Activity (Syrian golden hamster [19]): 5%; Activity (Syrian golden hamster [20]): 2.64 mM; Activity (Syrian golden hamster [21]): 15%; Activity (Syrian golden hamster [23]): 11%; Activity (Syrian golden hamster [24]): 0.648 mM; Activity (Syrian golden hamster [25]): 10.23 mM
OC[C@H]1O[C@](O)(CO)[C@@H](O[C@@H]2OC[C@@H](O)[C@H](O)[C@H]2O)[C@@H]1O	3.26 mM	0.27	0.61 mM	692.34 µM	30%	–	12 mM	–	10.08 mM	5%	28%	4%	–	–
OC[C@H]1O[C@](O)(CO)[C@@H](O[C@H]2O[C@H](CO)[C@@H](O)[C@H](O)[C@@H]2O)[C@@H]1O	4.33 mM	0.28	0.66 mM	510.7 µM	29%	–	15.26 mM	5%	10.16 mM	40%	21%	30%	32%	–
OC[C@H]1O[C@](O)(CO)[C@@H](O[C@H]2OC[C@@H](O)[C@@H](O)[C@@H]2O)[C@@H]1O	3.49 mM	0.29	1 mM	708.69 µM	–	–	12.04 mM	7%	15.26 mM	13%	–	–	4%	Activity (Syrian golden hamster [28]): 6%; Activity (Syrian golden hamster [9]): 19%
OC[C@H]1O[C@@H](O[C@H]2[C@H](O)[C@@H](CO)O[C@]2(O)CO)[C@H](O)[C@@H](O)[C@H]1O	3.6 mM	0.21	0.82 mM	450 µM	52%	–	17.59 mM	–	6.88 mM	16%	–	38%	52%	Activity (Syrian golden hamster [29]): 22%
C[C@@H]1O[C@@H](O[C@H]2[C@H](O)[C@@H](CO)O[C@]2(O)CO)[C@H](O)[C@H](O)[C@H]1O	3.1 mM	0.35	1.11 mM	833.12 µM	–	24%	8.82 mM	30%	14.17 mM	–	–	–	–	Activity (Syrian golden hamster [4]): 15%; Activity (Syrian golden hamster [9]): 32%
OC[C@H]1O[C@](O)(CO)[C@@H](O[C@@H]2O[C@H](CO)[C@@H](O[C@H]3O[C@H](CO)[C@@H](O)[C@H](O)[C@H]3O)[C@H](O)[C@H]2O)[C@@H]1O	3.43 mM	0.3	0.82 mM	726.74 µM	11%	–	11.38 mM	12%	12.76 mM	11%	–	–	–	–
OC[C@H]1O[C@@H](O[C@H]2[C@H](O)[C@@H](O)[C@H](O[C@H]3[C@H](O)[C@@H](CO)O[C@]3(O)CO)O[C@@H]2CO)[C@H](O)[C@@H](O)[C@H]1O	3.55 mM	0.34	0.75 mM	670.62 µM	47%	9%	10.55 mM	25%	7.61 mM	15%	11%	8%	–	Activity (Syrian golden hamster [12]): 17%; Activity (Syrian golden hamster [30]): 11%; Activity (Syrian golden hamster [13]): 0.7 mM; Activity (Syrian golden hamster [14]): 21%; Ratio (Syrian golden hamster [15]): 0.3; Activity (Syrian golden hamster [16]): 44%; Activity (Syrian golden hamster [17]): 11.02 mM; Activity (Syrian golden hamster [19]): 5%; Activity (Syrian golden hamster [20]): 3.28 mM; Activity (Syrian golden hamster [24]): 0.572 mM; Activity (Syrian golden hamster [31]): 5%; Activity (Syrian golden hamster [25]): 7.96 mM
OC[C@H]1O[C@@](CO)(O[C@H]2O[C@H](CO)[C@@H](O)[C@H](O)[C@H]2O)[C@@H](O[C@H]2O[C@H](CO)[C@@H](O)[C@H](O)[C@H]2O)[C@@H]1O [MELEZITOSE]	4.95 mM	0.38	0.71 mM	510.7 µM	51%	–	13 mM	41%	6.98 mM	59%	15%	30%	12%	–
OC[C@H]1O[C@H](OC[C@H]2O[C@H](O[C@]3(CO)O[C@H](CO)[C@@H](O)[C@@H]3O)[C@H](O)[C@@H](O)[C@@H]2O)[C@H](O)[C@@H](O)[C@H]1O [RAFFINOSE]	3.41 mM	0.45	0.86 mM	540.49 µM	44%	35%	7.55 mM	66%	8.06 mM	10%	–	25%	–	–
